These results are taken from ChEMBL document CHEMBL4261658, “4-Hydroxy-3-nitro-5-ureido-benzenesulfonamides Selectively Target the Tumor-Associated Carbonic Anhydrase Isoforms IX and XII Showing Hypoxia-Enhanced Antiproliferative Profiles” (J Med Chem, 2018).

As a reminder, the Ki is the dissociation constant of the complex between target and ligand, obtained from inhibition or displacement.

One experiment deals with Carbonic anhydrase 9 (Homo sapiens, UniProt Q16790). In words: Inhibition of carbonic anhydrase 9 (unknown origin) preincubated for 15 mins by stopped flow CO2 hydration assay.
A further experiment has as its target Carbonic anhydrase 12 (Homo sapiens, UniProt O43570).
Experiment [1] relates to HT-29. In words: Cytotoxicity against human HT-29 cells assessed as cell viability at 30 uM after 48 hrs under normoxic conditions by MTT assay (reference value: 100%). It counts as functional. The gist of the method: (§1)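 Cells cultured in high-glucose DMEM with 20% FBS at 37 °C and 5% CO2, seeded at 1x10^4/well, then dosed 24 h later (0–200 μM) for 48 h. Hypoxia: 1% O2, 5% CO2, balance N2 in a hypoxic workstation; normoxia: 20% O2 in air, 5% CO2. MTT (1 mg/ml) for 30 min at 37 °C, formazan dissolved in DMSO, A550. Untreated control set to 100%; quadruplicates, ≥3 cell batches, mean ± S.E.M.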
(In general: Formazan colour is commonly taken as a measure of viable cells.)

In experiment [2] the test system is HT-29. In words: Cytotoxicity against human HT-29 cells assessed as cell viability at 100 uM after 48 hrs under normoxic conditions by MTT assay (reference value: 100%). It counts as functional. The essentials:
as §1

The test system of experiment [3] is HT-29. In words: Cytotoxicity against human HT-29 cells assessed as cell viability at 200 uM after 48 hrs under normoxic conditions by MTT assay (reference value: 100%). It counts as functional. The essentials: as §1
In experiment [4] the test system is HT-29. In words: Cytotoxicity against human HT-29 cells assessed as cell viability at 30 uM after 48 hrs under hypoxic conditions by MTT assay (reference value: 100%). It counts as functional. The essentials:
as §1

The subject of experiment [5] is HT-29. In words: Cytotoxicity against human HT-29 cells assessed as cell viability at 100 uM after 48 hrs under hypoxic conditions by MTT assay (reference value: 100%). It counts as functional. The essentials: as §1
For experiment [6], the system named is HT-29. In words: Cytotoxicity against human HT-29 cells assessed as cell viability at 200 uM after 48 hrs under hypoxic conditions by MTT assay (reference value: 100%). It counts as functional. The essentials:
as §1

The subject of experiment [7] is MDA-MB-231. In words: Cytotoxicity against human MDA-MB-231 cells assessed as cell viability at 200 uM after 48 hrs under hypoxic conditions by MTT assay (reference value: 100%). The following applies: MDA-MB-231, 48 h, read-out: Activity. Format: functional. The gist of the method: as §1
In experiment [8] the test system is MDA-MB-231. In words: Cytotoxicity against human MDA-MB-231 cells assessed as cell viability at 30 uM after 48 hrs under normoxic conditions by MTT assay (reference value: 100%). Format: functional. Particulars: MDA-MB-231, 48 h, read-out: Activity. The gist of the method:
as §1

In experiment [9] the test system is MDA-MB-231. In words: Cytotoxicity against human MDA-MB-231 cells assessed as cell viability at 100 uM after 48 hrs under normoxic conditions by MTT assay (reference value: 100%). It counts as functional. The following applies: MDA-MB-231, 48 h, read-out: Activity. The gist of the method:
as §1

Experiment [10] has as its system MDA-MB-231. In words: Cytotoxicity against human MDA-MB-231 cells assessed as cell viability at 200 uM after 48 hrs under normoxic conditions by MTT assay (reference value: 100%). Format: functional. The following applies: MDA-MB-231, 48 h, read-out: Activity. The gist of the method: as §1
In experiment [11] the test system is MDA-MB-231. In words: Cytotoxicity against human MDA-MB-231 cells assessed as cell viability at 100 uM after 48 hrs under hypoxic conditions by MTT assay (reference value: 100%). Format: functional. Particulars: MDA-MB-231, 48 h, read-out: Activity. The gist of the method: as §1
In experiment [12] the test system is MDA-MB-231. In words: Cytotoxicity against human MDA-MB-231 cells assessed as cell viability at 30 uM after 48 hrs under hypoxic conditions by MTT assay (reference value: 100%). Format: functional. The following applies: MDA-MB-231, 48 h, read-out: Activity. The gist of the method:
as §1

For experiment [13], the system named is PC-3. In words: Cytotoxicity against human PC3 cells assessed as cell viability at 30 uM after 48 hrs under normoxic conditions by MTT assay (reference value: 100%). Format: functional. The following applies: PC-3, 48 h, read-out: Activity. The essentials:
as §1

Experiment [14] has as its system PC-3. In words: Cytotoxicity against human PC3 cells assessed as cell viability at 100 uM after 48 hrs under normoxic conditions by MTT assay (reference value: 100%). It counts as functional. The following applies: PC-3, 48 h, read-out: Activity. The gist of the method: as §1
For experiment [15], the system named is PC-3. In words: Cytotoxicity against human PC3 cells assessed as cell viability at 200 uM after 48 hrs under normoxic conditions by MTT assay (reference value: 100%). Format: functional. Particulars: PC-3, 48 h, read-out: Activity. The essentials: as §1
Experiment [16] concerns PC-3. In words: Cytotoxicity against human PC3 cells assessed as cell viability at 30 uM after 48 hrs under hypoxic conditions by MTT assay (reference value: 100%). Format: functional. Particulars: PC-3, 48 h, read-out: Activity. The gist of the method: as §1
Experiment [17] relates to PC-3. In words: Cytotoxicity against human PC3 cells assessed as cell viability at 100 uM after 48 hrs under hypoxic conditions by MTT assay (reference value: 100%). Format: functional. The following applies: PC-3, 48 h, read-out: Activity. The gist of the method: as §1
Experiment [18] relates to PC-3. In words: Cytotoxicity against human PC3 cells assessed as cell viability at 200 uM after 48 hrs under hypoxic conditions by MTT assay (reference value: 100%). It counts as functional. Particulars: PC-3, 48 h, read-out: Activity. The gist of the method: as §1
The mark [19] stands for this setting: Homo sapiens, HT-29, 48 h, read-out: Activity.

The structures appear in SMILES notation.

Chain of Carbonic anhydrase 12 (O43570 whole entry): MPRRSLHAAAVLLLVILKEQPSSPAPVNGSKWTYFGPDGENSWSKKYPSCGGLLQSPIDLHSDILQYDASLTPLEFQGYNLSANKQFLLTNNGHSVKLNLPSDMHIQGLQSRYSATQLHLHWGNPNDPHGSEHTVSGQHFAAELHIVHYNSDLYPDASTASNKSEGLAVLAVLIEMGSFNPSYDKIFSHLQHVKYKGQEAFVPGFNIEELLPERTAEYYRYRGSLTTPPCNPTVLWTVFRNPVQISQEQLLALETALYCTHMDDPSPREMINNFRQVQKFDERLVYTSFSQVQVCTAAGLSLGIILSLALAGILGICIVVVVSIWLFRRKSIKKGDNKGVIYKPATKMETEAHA

For the molecule `NS(=O)(=O)c1cc(O)c(O)c([N+](=O)[O-])c1`, the Ki turned out to be 240 nM on Carbonic anhydrase 9 and 90 nM at Carbonic anhydrase 12.
As for `NS(=O)(=O)c1cc(NC(=O)c2ccccc2)c(OC(=O)c2ccccc2)c([N+](=O)[O-])c1`, the Ki came to 130 nM at Carbonic anhydrase 9 and 300 nM on Carbonic anhydrase 12.
The like results for `NS(=O)(=O)c1cc([N+](=O)[O-])c(OC(=O)c2ccccc2)c([N+](=O)[O-])c1` were, in that order, 90 nM and 70 nM.
For `COc1cccc(NC(=O)Nc2cc(S(N)(=O)=O)cc([N+](=O)[O-])c2O)c1`, the Ki is 460 nM on Carbonic anhydrase 9 and 530 nM on Carbonic anhydrase 12.
Regarding `CC(=O)Nc1nnc(S(N)(=O)=O)s1` [ACETAZOLAMIDE], the Activity is 96.9% with HT-29 [1]; 100.7% with HT-29 [2]; 96.9% in the experiment with HT-29 [3]; 107.6% in the experiment with HT-29 [4]; 101.7% in the experiment with HT-29 [5]; 90.9% in the experiment on HT-29 [6].
`NS(=O)(=O)c1ccc(NC(=O)Nc2ccc(F)cc2)cc1` [SLC-0111]: the viability at 200 µM in the experiment with MDA-MB-231 [7] stood at 103%; in the experiment on MDA-MB-231 [10] it was 56.9%; in the experiment with PC-3 [15], 83.1%; with PC-3 [18], 95.8%; with HT-29 [3] (setting [19]) it was 35.6%; with HT-29 [6] (setting [19]), 56.4%. Moreover, the viability at 30 µM with MDA-MB-231 [8] came out at 83.4%; in the experiment on MDA-MB-231 [12], 103%; in the experiment with PC-3 [13] it was 109%; in the experiment on PC-3 [16], 90.8%; in the experiment on HT-29 [1] (setting [19]), 62.4%; in the experiment with HT-29 [4] (setting [19]) it was 85.3%. The viability at 100 µM with MDA-MB-231 [9] amounted to 86.6%; with MDA-MB-231 [11], 107%; in the experiment with PC-3 [14], 109%; with PC-3 [17] it was 106%; with HT-29 [2] (setting [19]), 50.3%; in the experiment on HT-29 [5] (setting [19]), 71.5%.
On to `Cc1cc(C)cc(NC(=O)Nc2cc(S(N)(=O)=O)cc([N+](=O)[O-])c2O)c1`, for which the results for the Ki at Carbonic anhydrase 9 and at Carbonic anhydrase 12 were 530 nM and 620 nM, respectively.
